For assay [1], the system named is Rattus norvegicus. Kind of assay: Inhibition of IgE-mediated passive cutaneous anaphylaxis (PCA) by 50% in rat dosed perorally. The settings on record: po.
Assay [2] is filed under the species Rattus norvegicus. As to the kind of experiment: Concentration required to inhibit antigen-induced release of histamine (AIR) by 50% from rat peritoneal mast cells (RMC) (in vitro). The class given is functional, cell-based. The settings on record: Mast cell, read-out: I-50. In a few lines: (§1)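 Rat peritoneal mast cells passively sensitized in vitro with rat anti-ovalbumin serum; compounds dissolved in Me2SO (final 0.17%). Antigen-induced and spontaneous (no antigen) histamine release measured after 15-min incubation; released and residual extracted histamine determined fluorometrically on an AutoAnalyzer.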

The species entered for assay [3] is Rattus norvegicus. As to the kind of experiment: Concentration required to inhibit antigen-induced release of histamine (AIR) by 50% from rat peritoneal mast cells (RMC) (in vitro). The class given is functional, cell-based. In a few lines: as §1
Assay [4] is filed under the species Rattus norvegicus. Kind of assay: Concentration required to inhibit antigen-induced release of histamine (AIR) by 50% from rat peritoneal mast cells (RMC) (in vitro); f = Stimulation of AIR. In kind it is functional, cell-based. In a few lines:
as §1

In the case of `Cn1c(-c2nnc(O)o2)nc2ccccc21`, it took a dose of 1 mg/kg to reach the 50% effect level with Rattus norvegicus [1] (ED50). For the same compound, the IC50 in the assay filed under Rattus norvegicus [2] stood at 900 nM.

As for `Oc1nnc(-c2nc3cc(Cl)ccc3o2)o1`, the 50% effect level with Rattus norvegicus [1] (ED50) was put at a dose of 16 mg/kg. For the same compound, the IC50 in the assay listed under Rattus norvegicus [2] stood at 350 nM.

As for `CCOC(=O)n1nc(-c2nc3cc(C)ccc3n2C)oc1=O`, the I-50 result in the assay filed under Rattus norvegicus [3] is “Stimulation of AIR”.

With `CCOC(=O)n1nc(-c2nc3ccccc3n2C)oc1=O`, the I-50 entry in the assay filed under Rattus norvegicus [3] is reported as “Stimulation of AIR”.

For the compound `O=C([O-])c1cc(=O)c2c(OCC(O)COc3cccc4oc(C(=O)[O-])cc(=O)c34)cccc2o1.[Na+].[Na+]` [CROMOLYN SODIUM], the ED50 (commonly the dose that gives a 50% effect, or the effect in half of the subjects) with Rattus norvegicus [1] amounted to 6 mg/kg. The IC50 in the assay filed under Rattus norvegicus [2] came out at 3000 nM.

For `Cn1nc(-c2nc3ccccc3o2)oc1=O`, in the assay filed under Rattus norvegicus [4], the I50 entry is “Stimulation of AIR”.

For `CCOC(=O)n1nc(-c2nc3ccccc3o2)oc1=O`, the I-50 result in the assay filed under Rattus norvegicus [3] is listed as “Stimulation of AIR”.

`COC(=O)c1cc(OC)c2oc(-c3nnc(O)o3)nc2c1` registered an ED50 in the assay on Rattus norvegicus [1] of 9 mg/kg. Moreover, in the assay filed under Rattus norvegicus [2], the IC50 worked out at 300 nM.

Compound `Oc1nnc(-c2cc3ccccc3o2)o1` displayed an ED50 in the assay with Rattus norvegicus [1] of 2 mg/kg. Moreover, the IC50 in the assay filed under Rattus norvegicus [2] came to 1500 nM.

On to `CCOC(=O)n1nc(-c2nc3ccc(C)cc3o2)oc1=O`, for which the I-50 entry in the assay filed under Rattus norvegicus [3] is “Stimulation of AIR”.

`Cc1ccc2c(c1)nc(-c1nnc(O)o1)n2C` had an ED50 in the assay with Rattus norvegicus [1] of 5 mg/kg. Further, the IC50 in the assay listed under Rattus norvegicus [2] was 6000 nM.

For the compound `Cc1ccc2oc(-c3nnc(O)o3)nc2c1`, the ED50 in the assay with Rattus norvegicus [1] was determined as 2 mg/kg. Also, in the assay listed under Rattus norvegicus [2], the IC50 was found to be 400 nM.

Take `Cn1c(-c2n[nH]c(O)n2)nc2ccccc21`: in the assay filed under Rattus norvegicus [4], the I-50 result is “Stimulation of AIR”.

Regarding `Cc1ccc2nc(-c3nnc(O)o3)oc2c1`, it took a dose of 2 mg/kg to reach the 50% effect level in the assay on Rattus norvegicus [1] (ED50). The IC50 in the assay listed under Rattus norvegicus [2] is 5000 nM.

Turning to `Oc1nnc(-c2sc3ccccc3c2Cl)o1`, the median effective dose (ED50) in the assay on Rattus norvegicus [1] is over 125 mg/kg. Further, the IC50 in the assay filed under Rattus norvegicus [2] came out at 200 nM.

Regarding `CC(=O)n1nc(-c2nc3ccccc3o2)oc1=O`, in the assay filed under Rattus norvegicus [2], the IC50 is 1400 nM.

Turning to `CCOC(=O)c1ccc2oc(-c3nnc(O)o3)nc2c1`, the IC50 in the assay filed under Rattus norvegicus [2] is 1000 nM.

In the case of `Oc1n[nH]c(-c2nc3ccccc3o2)n1`, in the assay listed under Rattus norvegicus [2], the IC50 turned out to be 60000 nM.

In the case of `Cc1cccc2oc(-c3nnc(O)o3)nc12`, the IC50 in the assay filed under Rattus norvegicus [2] stood at 1000 nM.

Turning to `Oc1nnc(-c2cc3ccccc3[nH]2)o1`, the IC50 in the assay listed under Rattus norvegicus [2] was found to be 33000 nM.

On to `CC1=C(c2nnc(O)o2)Cc2ccccc21`, for which the I-50 entry in the assay listed under Rattus norvegicus [3] is reported as “Stimulation of AIR”. The 50% effective dose (ED50) in the assay with Rattus norvegicus [1] is over 100 mg/kg.

With `Oc1nnc(-c2nc3ccccc3o2)o1`, in the assay with Rattus norvegicus [1], the 50% effect level (ED50) was put at a dose of 3 mg/kg. For the same compound, in the assay filed under Rattus norvegicus [2], the IC50 worked out at 1200 nM.

Turning to `O=C(/C=C/c1ccccc1)n1nc(-c2nc3ccccc3o2)oc1=O`, the IC50 in the assay listed under Rattus norvegicus [2] is 15000 nM.

As for `CCOC(=O)Cn1nc(-c2nc3ccccc3o2)oc1=O`, the I-50 entry in the assay listed under Rattus norvegicus [3] was “Stimulation of AIR”.

Take `CC(=O)n1nc(-c2nc3ccccc3n2C)oc1=O`: in the assay filed under Rattus norvegicus [2], the IC50 was 500 nM.

As to `Oc1nnc(-c2cc3cc(Cl)ccc3[nH]2)o1`, in the assay on Rattus norvegicus [1], the ED50 was 9 mg/kg.

These data come from ChEMBL document CHEMBL1122783, “Synthesis of 2-(2,3-dihydro-2-oxo-1,3,4-oxadiazol-5-yl) benzo heterocycles. A novel series of orally active antiallergic agents” (J Med Chem, 1984).
